For one data set, the system named is B16–F10 melanoma. The experiment in a line: Biodistribution in C57BL/6J mice bearing B16–F10 melanoma. It is filed as in vivo. Summed up:
(§1)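 Male C57BL/6J mice (8–12 weeks) were inoculated subcutaneously on the right dorsal flank with 1 × 10^6 B16–F10 cells and used at 6–8 mm tumor diameter. They received 1–2 MBq 68Ga-labeled test peptide by tail vein under anesthesia, with or without co-injected 0.5 mg BMS 470539. At 1 or 2 h p.i., blood and organs were weighed and gamma-counted. Uptake is %ID/g (mean ± SD); blocked vs unblocked compared by two-way ANOVA with Holm–Sidak.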

Assay in data set [1]: as above
Type of data set: in vivo. The following applies: C57BL/6J, mouse, total radioactivity; for tissue uptake at 1 h / tissue uptake at 2 h: intravenous; for tissue to tissue ratio at 1 h / tissue to tissue ratio at 2 h: iv. An outline of the steps:
as §1

The subject of another data set is B16–F10 cells. Briefly: Internalization assay. It is filed as cell-based, Mus musculus. The following applies: 2 h, 37 °C. Summed up:
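B16–F10 mouse melanoma cells were grown in DMEM with 10% FBS and penicillin/streptomycin, then seeded overnight on poly-D-lysine plates. They were incubated with 68Ga-labeled test peptide at 37 °C with mild agitation for 30, 60, 90 or 120 min, then washed with PBS. Cells were trypsinized for the internalized fraction, and both fractions were gamma-counted in triplicate or quadruplicate.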

Data set [2] can be described thus: In vivo stability, radio-HPLC of mouse urine. More on the design: species or system mice. The following applies: 1 h p.i., intravenous. An outline of the steps:
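Mice under 2% isoflurane received approximately 4–6 MBq 68Ga-labeled test peptide intravenously and recovered freely. At 1 h p.i. they were euthanized by CO2, and urine was collected. Urine was analyzed for metabolites by reversed-phase C18 HPLC in 21% acetonitrile with 0.1% TFA to give percent intact peptide. Three or four independent experiments were run.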

Data set [3] addresses melanocortin 1 receptor (MC1R). The following applies: read-out: binding affinity (Ki) to MC1R; cited from earlier work.
Another data set deals with MC3R. The following applies: read-out: binding affinity to MC3R; cited from earlier work.
The target in another data set is MC5R. The following applies: read-out: binding affinity to MC5R; cited from earlier work.
The next data set addresses MC4R. The following applies: read-out: binding affinity to MC4R; cited from earlier work.
The target in another data set is MC1R (Homo sapiens) (UniProt Q01726). The following applies: cited from earlier work.
Chain of UniProt Q01726 (Q01726 whole entry): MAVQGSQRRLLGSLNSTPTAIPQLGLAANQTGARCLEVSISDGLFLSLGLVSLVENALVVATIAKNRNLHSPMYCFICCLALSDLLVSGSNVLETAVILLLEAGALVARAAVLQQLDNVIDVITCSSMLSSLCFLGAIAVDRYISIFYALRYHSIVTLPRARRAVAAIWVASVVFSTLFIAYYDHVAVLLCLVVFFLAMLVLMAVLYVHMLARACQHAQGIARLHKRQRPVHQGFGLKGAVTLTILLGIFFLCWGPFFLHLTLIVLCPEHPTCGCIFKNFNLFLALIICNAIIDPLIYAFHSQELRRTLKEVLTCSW
In a further data set the target is MC5R (Homo sapiens) (UniProt P33032). The following applies: cited from earlier work.
Chain of UniProt P33032 (P33032 whole entry): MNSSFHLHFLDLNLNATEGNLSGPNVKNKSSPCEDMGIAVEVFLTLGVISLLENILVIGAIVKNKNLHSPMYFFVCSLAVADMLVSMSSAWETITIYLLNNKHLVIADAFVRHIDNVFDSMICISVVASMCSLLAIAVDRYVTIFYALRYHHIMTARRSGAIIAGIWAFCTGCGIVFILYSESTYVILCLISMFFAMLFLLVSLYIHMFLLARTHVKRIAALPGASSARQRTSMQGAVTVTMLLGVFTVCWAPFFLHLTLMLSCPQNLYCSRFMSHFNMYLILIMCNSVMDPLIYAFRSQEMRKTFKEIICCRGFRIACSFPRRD
Another data set deals with MC4R (Homo sapiens) (UniProt P32245). The following applies: cited from earlier work.
Chain of UniProt P32245 (P32245 whole entry): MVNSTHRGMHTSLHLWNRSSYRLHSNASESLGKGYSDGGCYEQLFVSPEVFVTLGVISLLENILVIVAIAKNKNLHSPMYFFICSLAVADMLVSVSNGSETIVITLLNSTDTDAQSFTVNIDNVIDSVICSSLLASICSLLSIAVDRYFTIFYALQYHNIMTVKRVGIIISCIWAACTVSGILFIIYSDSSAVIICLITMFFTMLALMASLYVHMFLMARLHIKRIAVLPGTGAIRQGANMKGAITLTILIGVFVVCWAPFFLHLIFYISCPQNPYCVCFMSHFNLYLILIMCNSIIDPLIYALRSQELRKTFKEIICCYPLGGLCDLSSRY
The target of the next data set is MC3R (Homo sapiens) (UniProt P41968). The following applies: cited from earlier work.
Chain of UniProt P41968 (P41968 whole entry): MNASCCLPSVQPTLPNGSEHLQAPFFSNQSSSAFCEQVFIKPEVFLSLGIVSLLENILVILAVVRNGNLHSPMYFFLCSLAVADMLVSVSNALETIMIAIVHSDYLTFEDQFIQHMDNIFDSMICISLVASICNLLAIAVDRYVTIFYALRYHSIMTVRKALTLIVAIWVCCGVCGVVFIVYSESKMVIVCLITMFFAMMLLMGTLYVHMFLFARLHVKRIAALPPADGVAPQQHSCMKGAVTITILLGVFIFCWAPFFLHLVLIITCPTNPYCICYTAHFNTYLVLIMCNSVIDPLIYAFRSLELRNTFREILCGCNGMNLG

Turning to `CCCC[C@H](NC(=O)CN1CCC(NC(=O)CN2CCN(CC(=O)O)CCN(CC(=O)O)CCN(CC(=O)O)CC2)CC1)C(=O)N[C@H]1CC(=O)NCCCC[C@@H](C(N)=O)N(C)C(=O)[C@H](Cc2c[nH]c3ccccc23)N(C)C(=O)[C@H](CCCNC(=N)N)N(C)C(=O)[C@@H](Cc2ccccc2)NC(=O)[C@H](Cc2cnc[nH]2)N(C)C1=O` [[^68Ga]Ga-CCZ01099, metal not drawn], the tumor/blood uptake ratio in the data set on B16–F10 melanoma (1 h p.i. blocked (n = 5), co-injection of 0.5 mg BMS 470539) came out at 2.24 ± 0.40; in the data set on B16–F10 melanoma (1 h p.i. unblocked (n = 5)), 9.94; in the data set with B16–F10 melanoma (2 h p.i. unblocked (n = 4)), 27.7. The tumor/bone uptake ratio worked out at 23.3 with B16–F10 melanoma (1 h p.i. unblocked (n = 5)) and 52.7 in the data set on B16–F10 melanoma (2 h p.i. unblocked (n = 4)). Also, the tumor/muscle uptake ratio with B16–F10 melanoma (1 h p.i. unblocked (n = 5)) is 40.6; in the data set with B16–F10 melanoma (2 h p.i. unblocked (n = 4)), 125. For the same compound, the “reduction of tumor uptake by blocking” value in the data set with B16–F10 melanoma (1 h p.i., blocking with BMS 470539, p < 0.001) was found to be 91%. Besides, the tissue uptake (in general, the share of the injected amount in each gram of the tissue) at 1 h in data set [1] (B16F10 tumor) was determined as 6.33 ± 1.48 %ID/g; in data set [1] (adrenal glands), 0.79 ± 0.72 %ID/g; in data set [1] (blood), 0.65 ± 0.12 %ID/g; in data set [1] (bone), 0.33 ± 0.18 %ID/g; in data set [1] (heart), 0.24 ± 0.06 %ID/g; in [1] (intestine, 0.5 mg), 0.17 ± 0.05 %ID/g. The tissue uptake at 1 h in data set [1] (intestine) turned out to be 0.34 ± 0.07 %ID/g; in data set [1] (kidneys), 5.59 ± 0.88 %ID/g; in data set [1] (liver), 0.53 ± 0.07 %ID/g; in data set [1] (lungs), 0.69 ± 0.11 %ID/g; in data set [1] (muscle) it was 0.16 ± 0.05 %ID/g; in [1] (stomach), 0.22 ± 0.11 %ID/g. In addition, the tissue uptake at 1 h in [1] (thyroid) is 0.3 ± 0.08 %ID/g; in [1] (male, testes), 0.2 ± 0.06 %ID/g. Moreover, the tissue to tissue ratio at 1 h came out at 9.94 ± 2.93 in data set [1] (tumor and blood); 23.3 ± 12.1 in data set [1] (tumor and bone); 1.13 ± 0.22 in [1] (tumor and kidneys); 11.9 ± 2.26 in data set [1] (tumor and liver); 40.6 ± 11.9 in data set [1] (tumor and muscle). In addition, the tissue to tissue ratio at 2 h in data set [1] (tumor and bone) was found to be 52.7 ± 13.4; in data set [1] (tumor and liver), 11.8 ± 2.72. The tissue uptake at 2 h in data set [1] (male, seminal glands) came to 0.04 ± 0.01 %ID/g; in [1] (male, testes) it was 0.07 ± 0.01 %ID/g. Moreover, in the data set with B16–F10 cells, the radioactivity internalized is reported as 48%. In addition, in [2], the “percentage of intact peptide” value is given as not below 98%.

With “Ac-Nle^4-Cyclo[Asp^5-His^6-D-Phe^7-Arg^8-Trp^9-Lys^10]αMSH4-10-NH2 [MTII]”, the Ki in [3] is 0.69 nM; on MC3R, 34.1 nM; on MC5R it was 46.1 nM.

With “Alpha-melanocyte-stimulating hormone [αMSH]”, on MC4R, the Ki was 900 nM.

αMSH (from UniProt P01189): the Ki in the data set with MC1R (Homo sapiens) was 0.23 nM; with MC5R (Homo sapiens), 7160 nM; with MC4R (Homo sapiens), 900 nM; in the data set with MC3R (Homo sapiens), 31.5 nM.

These data come from publication PMC7240809 (ACS Omega, 2020).
